hERG protect: compounds protecting human hERG from proarrhythmic drug block. Q12809. CHO-hERG, FluxOR thallium flux, dofetilide IC70 present. activation (rescue from dofetilide block), less the hit threshold, % at 10 µM. 0.51% of 310,000 active;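 active means activation above the mean of controls blocked by dofetilide plus 5 SD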;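 further: thallium influx through hERG after potassium depolarization seen as dye fluorescence rise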
KCNK3 inh: human KCNK3 channel inhibition, primary screen | CHO-KCNK3 thallium flux, FluxOR fluorescence; active compounds read low | B-score at 10 µM | 0.84% of 340,000 active | AID 602410;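 active means B-score under library mean minus 4 SD, starting fluorescence ratio at most library mean plus 5 SD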;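 further: more negative B-score means stronger inhibition of thallium flux through KCNK3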
KCNK9 inh: blocks the human KCNK9 two-pore domain potassium channel. Q9NPC2. HEK293 KCNK9, FluxOR thallium flux fluorescence; active compounds read low. B-score at 10 µM. 1.2% of 310,000 active;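 active means ratio B-score over 3 SD below the library mean, with starting fluorescence within 5 SD of its mean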;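 further: negative B-score means less thallium flux so channel inhibition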
Target sequence (Q9NPC2 whole entry, looked up, the tested form may be a part): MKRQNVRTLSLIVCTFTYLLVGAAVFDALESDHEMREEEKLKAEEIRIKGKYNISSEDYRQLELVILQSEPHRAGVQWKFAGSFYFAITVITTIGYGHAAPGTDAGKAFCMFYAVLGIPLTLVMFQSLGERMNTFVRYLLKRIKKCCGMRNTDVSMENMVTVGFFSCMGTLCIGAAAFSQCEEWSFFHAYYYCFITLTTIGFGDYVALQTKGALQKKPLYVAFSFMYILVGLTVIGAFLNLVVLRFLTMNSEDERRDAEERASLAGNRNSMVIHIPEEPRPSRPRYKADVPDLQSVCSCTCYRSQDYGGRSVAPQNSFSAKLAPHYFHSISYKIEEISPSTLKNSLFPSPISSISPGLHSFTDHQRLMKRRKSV
KCNQ1 act: potentiates or activates the human KCNQ1 potassium channel | CHO-K1 KCNQ1, thallium flux FluxOR fluorescence; active compounds read high | AID 2648 | 0.35% of 310,000 active | B-score at 10 µM;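 active means fluorescence ratio B-score, a plate-corrected score, at least three library SD, with initial intensity B-score within 5 SD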
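Doses: Single concentration per compound, DMSO matched to controls | Test system: KCNQ1-transfected CHO-K1 cells | Timing: 90 min dye loading and 20 min compound exposure, both at room temperature | Measured by: Kinetic FluxOR thallium fluorescence, 10-s 1-Hz baseline, 110-s post-stimulus read | Medium: Assay buffer with matched DMSO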
KCNQ1 inh: human KCNQ1 channel inhibition. P51787. CHO-K1 KCNQ1, FluxOR thallium flux fluorescence; active compounds read high. B-score at 10 µM. 1.3% of 310,000 active. AID 2642;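 active means compounds whose thallium flux B-score, printed positive for inhibition, exceeds three library SD while starting fluorescence stays within three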;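 further: channel opened by potassium depolarization with thallium stimulus after 20 min compound exposure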
* marks the source's active call; other numbers are inactive results; i = inactive; · = no result shown. Most compounds without a hit are left out; they make up all but 3.1% or so of the library.

SMILES	hERG protect	KCNK3 inh	KCNK9 inh	KCNQ1 act	KCNQ1 inh
CCc1ccc(NC(=S)N(Cc2cccnc2)Cc2ccco2)cc1	6.0*	i	i	i	i
O=C(OCc1cccc([N+](=O)[O-])c1)c1ccc2ccccc2n1	5.2*	i	i	i	i
CC(C)(C)OC(=O)N1CCN(C(=O)c2[nH]cnc2C(=O)Nc2ccc(Cl)cc2)CC1	·	i	·	·	·
COc1ccc2oc(=O)c(-c3nc(C)cs3)cc2c1	·	i	·	·	·
COc1ccccc1/C=C1\SC(=S)N(CCC(=O)NNC(=O)c2ccccc2O)C1=O	-27.9	i	i	i	6*
COc1ccc(CCNC(=O)C2CC(=O)N(C3CCCCC3)C2)cc1OC (stereo unspecified)	-6.6	i	i	i	i
O=C(O)C1(Nc2ccc([N+](=O)[O-])cc2[N+](=O)[O-])CCCC1	·	i	·	·	·
C=CCn1c2ccccc2c(=O)c2cc(C#Cc3ccsc3)ccc21	8.9*	·	i	i	i
Cc1ccc(NC(=O)C(c2ccccc2)c2ccccc2)c(O)c1	-12.8	i	-7.77*	i	i
COc1cc(OC)cc(C(=O)NC(=S)NNC(=O)[C@H]2C[C@@H]2c2ccccc2)c1	-17.8	i	i	15*	i
CCOC(=O)c1c(C)[nH]c(C(=O)CN(C)CC(=O)Nc2ccccc2C(F)(F)F)c1C	·	-8.77*	·	·	·
CC(=O)N/C(=C/c1ccc2c(c1)OCO2)C(=O)O	-7.7	i	i	9*	i
COC(=O)c1ccc(CN2CCC(Oc3cccc(C(=O)N4CCOCC4)c3)CC2)cc1	-12.5	i	i	i	i
COc1ccc2nc(SCC(=O)NCc3ccccc3)[nH]c2c1	-3.4	i	i	i	i
Clc1ccc(OCCn2ccnc2)c2ccccc12	-18.8	i	i	i	6*
CCc1nc(SCC(=O)N2c3ccccc3CC2C)c2c(C)c(C)sc2n1 (stereo unspecified)	-12.7	i	i	i	6*
O=C(NC(=S)NCc1ccccc1)c1ccc(Br)o1	39.1*	i	i	59*	i
Clc1ccc(Cl)c2sc(N3CCCC3)nc12	-8.8	i	i	i	i
O=C(c1ccccc1)c1cnc(-c2ccc(Cl)cc2)s1	-6.9	i	i	i	i
Cc1ccc(N(C(=O)c2csnn2)C(C(=O)NC2CCCCC2)c2ccncc2)cc1 (stereo unspecified)	-9.2	i	i	i	i
COc1ccc(CCC(=O)NCCOc2ccc(C)cc2)cc1	-2.6	i	i	11*	i
CCS(=O)(=O)Nc1cc2c3c(c1)CCC(=O)N3CCC2	-2.8	i	i	i	i
CC(C)(C)NC(=O)CN(Cc1ccco1)C(=O)CCC(=O)Nc1nccs1	-8.6	i	i	i	i
CCOC(=O)c1cccc(OS(=O)(=O)Cc2ccccc2)c1	-7.2	i	i	i	i
C[C@H](NC(=O)c1nc[nH]c1C(=O)N1CCc2ccccc2C1)C(=O)OCc1ccccc1	-20.2	i	i	i	6*
SMILES	hERG protect	KCNK3 inh	KCNK9 inh	KCNQ1 act	KCNQ1 inh
Cc1cc(O)c2c(c1)C(=O)c1cc(O)cc(O)c1C2=O	-9.3	i	i	i	6*
COc1cc(C(=O)NS(=O)(=O)c2ccccc2C)ccc1Cc1cn(C)c2ccc(NC(=O)OC3CCCC3)cc12	-32.9	·	i	i	10*
COc1ccc(C(C)=O)cc1CSc1nnc(-c2ccncc2)n1C	-4.7	i	i	i	i
Oc1ccc2ccccc2c1C=Nc1ccccc1-c1nc2ccccc2[nH]1	-9.4	i	i	i	9*
Cc1cc2c(=Cc3ccc(N(C)C)cc3)c3ccccc3n2[n+]1C	·	-10*	·	·	·
CC1(C)Cc2ccccc2-c2nc(NN)[nH]c(=O)c21	-9.2	i	i	i	i
Cc1ccc2c(c1)N(C(=O)CCC(=O)N1CCN(c3ccccn3)CC1)CC(C)O2 (stereo unspecified)	-10.8	i	i	i	i
C/C(=N\OC(=O)NC(C)C)c1sc(-c2ccccc2)nc1C	-8.4	i	i	i	i
Cc1csc(=O)n1CCC(=O)NCc1ccc(F)cc1	·	i	·	·	·
CCOc1ccc(C(=O)COC(=O)c2c(-c3ccccc3)noc2C)cc1	-15.3	i	i	i	i
c1ccc(-c2csc(N3CCN(c4ccccn4)CC3)n2)cc1	-0.9	i	-6.66*	i	i
Cc1ccc(Cl)cc1N1CCN(C(=O)C2(S(=O)(=O)c3ccc(Cl)cc3)CC2)CC1	-11.2	i	i	i	6*
COc1ccccc1/C=N/Nc1cc(C)nc2ccc(C)cc12	-9.5	i	i	i	i
O=C(NCCc1ccc(Cl)cc1)c1ccc2[nH]c(=O)c(=O)[nH]c2c1	-8.6	i	i	i	i
CN(C)C(=O)c1ccccc1NC(=O)Cc1cccc2ccccc12	-1.9	i	i	i	i
N#CC(C#N)=C1C=C2C=C(N3CCOCC3)CCC2CC1 (stereo unspecified)	-28.0	i	i	i	6*
CCN=C1SC(C(=O)Nc2cccc(Br)c2)CC(=O)N1CC (stereo unspecified)	-7.4	i	-7.09*	i	i
Cc1snnc1C(=O)NC(=S)Nc1ccccc1	11.5*	i	i	9*	i
COc1cccc(CN(C)C(=O)COc2cccc3c2OC(C)(C)C3)c1OC	·	i	·	·	·
CCC(=O)Nc1cccc(C2=NOC3(C2)C[C@H](C(N)=O)N(C(=O)CC#N)C3)c1 (stereo partly specified)	6.2*	i	i	i	i
COc1cccc(NC(=O)N2CCCC2C(=O)NC23CC4CC(CC(C4)C2)C3)c1 (stereo unspecified)	-15.4	i	i	i	i
O=C(Nc1ccc2c(c1)OCO2)C1CCCN1C(=O)Nc1ccccc1 (stereo unspecified)	-5.0	i	i	i	i
CC1CC(C)CN(CCCNC(=O)c2cc3c(s2)-c2ccccc2OC3)C1 (stereo unspecified)	-13.0	i	i	i	6*
O=C(CSc1nnc(-c2ccncc2)n1Cc1ccco1)Nc1ccccc1Cl	-15.2	i	i	i	i
CN1CCN(Cc2cc(=O)oc3cc4c(cc23)CCC4)CC1	-3.9	i	i	i	i
Cc1ccc(C2c3c(-c4ccccc4O)n[nH]c3C(=O)N2Cc2ccncc2)cc1 (stereo unspecified)	12.0*	i	i	i	i
CCn1cc(C(=O)NCC(OC)OC)c(=O)c2cc(S(=O)(=O)N3CCC(C)CC3)ccc21	-10.0	i	i	i	6*
CCOC(=O)C1CCN(C(=O)c2cccnc2Oc2ccccc2)CC1	-2.4	i	i	i	i

High-throughput results from PubChem BioAssay.
